{"source": "ChEMBL document CHEMBL1122510", "about": "“Actinidin hydrolysis of substituted-phenyl hippurates: a quantitative structure-activity relationship and graphics comparison with hydrolysis by papain” (J Med Chem, 1984)"}
{"assay": "Michaelis constant for Actinidin-catalyzed hydrolysis", "type": "ADME", "outline": "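Actinidin purified in-house from kiwi fruit, stored as crystal suspension in 0.1 M sodium phosphate pH 6 with 20% ammonium sulfate; diluted, activated with aqueous DTE (~15 mg/mL), then diluted in 0.1 M sodium phosphate pH 6.0. Substituted-phenyl hippurate added in CH3CN to enzyme-buffer at 25 °C; initial hydrolysis rates read spectrophotometrically at ≥8 substrate concentrations.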"}
{"smiles": "CC(=O)Nc1cccc(OC(=O)CNC(=O)c2ccccc2)c1", "Log 1/Km": 3.18}
{"smiles": "O=C(CNC(=O)c1ccccc1)Oc1ccc(F)cc1", "Log 1/Km": 2.72}
{"smiles": "CC(C)(C)c1cccc(OC(=O)CNC(=O)c2ccccc2)c1", "Log 1/Km": 3.66}
{"smiles": "N#Cc1ccc(OC(=O)CNC(=O)c2ccccc2)cc1", "Log 1/Km": 3.62}
{"smiles": "NS(=O)(=O)c1cccc(OC(=O)CNC(=O)c2ccccc2)c1", "Log 1/Km": 3.42}
{"smiles": "Cc1ccc(OC(=O)CNC(=O)c2ccccc2)cc1", "Log 1/Km": 2.95}
{"smiles": "NC(=O)c1cccc(OC(=O)CNC(=O)c2ccccc2)c1", "Log 1/Km": 3.15}
{"smiles": "Nc1ccc(OC(=O)CNC(=O)c2ccccc2)cc1", "Log 1/Km": 2.55}
{"smiles": "O=C(CNC(=O)c1ccccc1)Oc1cccc(Cl)c1", "Log 1/Km": 3.63}
{"smiles": "O=C(CNC(=O)c1ccccc1)Oc1cc(Cl)cc(Cl)c1", "Log 1/Km": 3.84}
{"smiles": "O=C(CNC(=O)c1ccccc1)Oc1ccccc1", "Log 1/Km": 2.77}
{"smiles": "O=C(CNC(=O)c1ccccc1)Oc1cccc([N+](=O)[O-])c1", "Log 1/Km": 3.53}
{"smiles": "O=C(CNC(=O)c1ccccc1)Oc1cc(Cl)c(Cl)c(Cl)c1", "Log 1/Km": 4.01}
{"smiles": "Cc1cc(C)cc(OC(=O)CNC(=O)c2ccccc2)c1", "Log 1/Km": 3.37}
{"smiles": "CC(=O)c1ccc(OC(=O)CNC(=O)c2ccccc2)cc1", "Log 1/Km": 3.47}
{"smiles": "CCc1cc(C)cc(OC(=O)CNC(=O)c2ccccc2)c1", "Log 1/Km": 3.52}
{"smiles": "O=C(CNC(=O)c1ccccc1)Oc1cccc(F)c1", "Log 1/Km": 3.01}
{"smiles": "O=C(CNC(=O)c1ccccc1)Oc1cc([N+](=O)[O-])cc([N+](=O)[O-])c1", "Log 1/Km": 3.9}
{"smiles": "NS(=O)(=O)c1ccc(OC(=O)CNC(=O)c2ccccc2)cc1", "Log 1/Km": 3.22}
{"smiles": "O=C(CNC(=O)c1ccccc1)Oc1ccc(Cl)cc1", "Log 1/Km": 3.04}
{"smiles": "O=C(CNC(=O)c1ccccc1)Oc1cccc(C(F)(F)F)c1", "Log 1/Km": 3.47}
{"smiles": "COc1cc(OC)cc(OC(=O)CNC(=O)c2ccccc2)c1", "Log 1/Km": 3.6}
{"smiles": "O=C(CNC(=O)c1ccccc1)Oc1cccc(I)c1", "Log 1/Km": 3.93}
{"smiles": "COc1ccc(OC(=O)CNC(=O)c2ccccc2)cc1", "Log 1/Km": 2.87}
{"smiles": "O=C(CNC(=O)c1ccccc1)Oc1ccc([N+](=O)[O-])cc1", "Log 1/Km": 3.8}
{"smiles": "N#Cc1cccc(OC(=O)CNC(=O)c2ccccc2)c1", "Log 1/Km": 3.08}
{"smiles": "Cc1cccc(OC(=O)CNC(=O)c2ccccc2)c1", "Log 1/Km": 3.26}
{"smiles": "NC(=O)c1ccc(OC(=O)CNC(=O)c2ccccc2)cc1", "Log 1/Km": 3.47}
{"smiles": "O=C(CNC(=O)c1ccccc1)Oc1cccc(Br)c1", "Log 1/Km": 3.64}
